Test results taken from PMC7311273 (Nuclear medicine and biology, 2020).
“And” between values parts separate entries of the source, which are not always exact repeats. Equal values may be shown once. “Also recorded” adds a separate entry of the source.

Legend:
[1] = competition with equimolar amounts of ligands with gallium, cited from earlier work
[2] = normal CD-1 IGS male mice, 60 min; cited from earlier work
[3] = Subject tolerability to radiotracer administration; type: in vivo, human
[4] = Normal organ dosimetry from whole body PET and urine collection, OLINDA/EXM; type: in vivo, human
Procedure, shortened: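 Eight men received up to ~232 MBq IV. Six top-of-skull to mid-thigh PET scans (10 beds × 90 s) started ~1, 20, 40, 60, 120 and 150 min. Two low-dose CTs gave attenuation correction. Urine from voids after scans 4 and 6 was gamma-counted. Organ activities came from PET images; cortical bone from femur shaft density × 2130 cm3. Time-activity curves fitted mono/bi-exponentially or by Riemann sum.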

[5] = system: prostate cancer osseous metastases; type: in vivo, human
Procedure, shortened: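 Tracer given IV to men with prostate cancer and known or suspected bone metastases. 60-min dynamic PET from injection over a known or suspected lesion site, then skull-base to mid-thigh PET/CT at ~90 and 180 min. SUVpeak from 1 cm spheres on lesions, blood pool and normal bone. List-mode data subsampled to emulate lower activities (10 replicates, TOF OSEM, 4-mm voxels). Lesion SNR = Lmax/Lmax SD, decay-corrected.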

[6] = 8 male humans, Standard Adult Male phantom
[7] = injected activity of 166.5 MBq (4.5 mCi)

**Q.** For `O=C(O)CN(CCN(CC(=O)O)Cc1ccccc1O)Cc1ccccc1O` [HBED, N, N’-bis(2-hydroxybenzyl)ethylenediamine-N,N’-diacetic acid], which “out complexes DOTA by” value ([1]; versus DOTA) is on record?
**A.** 99%

**Q.** And the “out complexes NOTA by” value ([1]; versus NOTA)?
**A.** 43%

**Q.** For `O=C(O)CN1CCN(CC(=O)O)CCN(CC(=O)NC(P(=O)(O)O)P(=O)(O)O)CCN(CC(=O)O)CC1.[68Ga]` [[^68Ga]Ga-BPAMD, reference compound], which “bone uptake (retention)” value [2] is on record?
**A.** 9.2 % injected activity/g

**Q.** Which results are given for “[^68Ga]Ga-3-(3-(((carboxymethyl)(2-((carboxymethyl)(5-(3-((diphosphonomethyl)amino)-3-oxopropyl)-2-hydroxybenzyl)amino)ethyl)amino)methyl)-4-hydroxyphenyl)propanoic acid [[^68Ga]Ga-P15-041]”?
**A.** changes in vital signs before and after injection ([3]; 13 subjects): No clinically significant changes; tolerability / adverse events ([3]; administered to 13 subjects (12 completed protocol)): well-tolerated with no reports of serious adverse events; Effective dose equivalent, Mean [4, 6]: 2.31E-02 mSv/MBq; Effective dose, Mean [4, 6]: 0.0173 ± 0.0036 mSv/MBq and 1.73E-02 mSv/MBq; absorbed dose estimate, Adrenals, Mean [4, 6]: 1.02E-02 mSv/MBq; absorbed dose estimate, Brain, Mean [4, 6]: 3.57E-03 mSv/MBq; absorbed dose estimate, Breasts, Mean [4, 6]: 8.07E-03 mSv/MBq; absorbed dose estimate, Gallbladder wall, Mean [4, 6]: 1.03E-02 mSv/MBq; absorbed dose estimate, Heart Wall, Mean [4, 6]: 1.98E-02 mSv/MBq; absorbed dose estimate, Kidneys, Mean [4, 6]: 4.93E-02 mSv/MBq; absorbed dose estimate, Liver, Mean [4, 6]: 8.16E-03 mSv/MBq; absorbed dose estimate, Lower large intestine wall, Mean [4, 6]: 1.29E-02 mSv/MBq; absorbed dose estimate, Lungs, Mean [4, 6]: 1.73E-02 mSv/MBq; absorbed dose estimate, Muscle, Mean [4, 6]: 9.19E-03 mSv/MBq; absorbed dose estimate, Osteogenic cells, Mean [4, 6]: 2.63E-02 mSv/MBq; absorbed dose estimate, Ovaries, Mean [4, 6]: 1.16E-02 mSv/MBq; absorbed dose estimate, Pancreas, Mean [4, 6]: 1.03E-02 mSv/MBq; absorbed dose estimate, Red Marrow, Mean [4, 6]: 8.04E-03 mSv/MBq; absorbed dose estimate, Skin, Mean [4, 6]: 7.85E-03 mSv/MBq; absorbed dose estimate, Small intestine, Mean [4, 6]: 2.41E-02 mSv/MBq; absorbed dose estimate, Spleen, Mean [4, 6]: 1.17E-02 mSv/MBq; absorbed dose estimate, Stomach wall, Mean [4, 6]: 9.77E-03 mSv/MBq; absorbed dose estimate, Testes, Mean [4, 6]: 9.57E-03 mSv/MBq; absorbed dose estimate, Thymus, Mean [4, 6]: 9.26E-03 mSv/MBq; absorbed dose estimate, Thyroid, Mean [4, 6]: 8.92E-03 mSv/MBq; absorbed dose estimate, Total Body, Mean [4, 6]: 1.07E-02 mSv/MBq; absorbed dose estimate, Upper large intestine wall, Mean [4, 6]: 1.97E-02 mSv/MBq; absorbed dose estimate, Uterus, Mean [4, 6]: 1.33E-02 mSv/MBq; absorbed dose estimate, Urinary bladder wall, Mean ([4]; 8 male humans, Standard Adult Male phantom, highest individual organ dose): 0.135 mSv/MBq and 1.35E-01 mSv/MBq; absorbed dose to the kidneys [4, 7]: 8.2 mSv; absorbed dose to the urinary bladder wall [4, 7]: 22.5 mSv; effective dose [4, 7]: 2.9 mSv; uptake in bone lesions ([5]; PET/CT, patients with prostate cancer bone metastases): accumulated in known bone lesions; also recorded: lesion uptake consistently above background; activity concentrations in blood and normal bone ([5]; dynamic cohort, n=4, compared to sites of osseous metastasis): low compared to sites of osseous metastasis; clearance from blood and soft tissue ([5]; human PET): cleared rapidly from blood and soft tissue; bone uptake (retention) [2]: 23.5 % injected activity/g
